Results gathered from unrelated publications.
CSF1R: Macrophage colony-stimulating factor 1 receptor (CSF1R, Homo sapiens, UniProt P07333)
CSF1R autoinhibited: Macrophage colony-stimulating factor 1 receptor, autoinhibited (CSF1R, Homo sapiens, UniProt P07333)

For `COc1ccc2[nH]c3c4[nH]c5ccc(OC)cc5c4c4c(c3c2c1)C(=O)NC4=O`, the remaining binding was 58% (CSF1R; binding, competition with immobilised ligand; 1 µM).
`CCCCC(=O)Nc1ccc(-c2ccc3ncn(CCC)c(=O)c3c2)cn1` has a remaining binding of 88% (CSF1R; binding, competition with immobilised ligand; 0.5 µM).
With `Cc1ccc(NC(=O)c2ccnc(C(F)(F)F)c2)cc1-c1cc(OCCO)nc(N2CCOCC2)c1` the remaining binding was 87% (CSF1R autoinhibited; binding, competition with immobilised ligand; 1 µM).
`N#Cc1ccc(NC(=O)Nc2ccccc2)cc1` has a remaining binding of 61% (CSF1R; cell-free assay, competition with immobilised ligand; 25 µM).
`CC#CC(=O)N1CCC[C@H]1c1nc(-c2ccc(C(=O)Nc3ccccn3)cc2)c2c(N)nccn12` gave an inhibition of 0% (CSF1R; enzyme activity, inhibitor; 1 µM).
With `C1=C/COCc2cc(ccc2OCCN2CCCC2)Nc2nccc(n2)-c2cccc(c2)COC/1` the remaining binding was 53% (CSF1R autoinhibited; binding; 0.1 µM).
The remaining signal of `C#Cc1cnc(Nc2ccnc(CO)c2)nc1Nc1ccccc1S(C)(=O)=NC#N` (centres unmarked) is reported as 53% (CSF1R; cell-free assay; 1 µM).
`C=CC(=O)N1CCC([C@@H]2CCNc3c(C(N)=O)c(-c4ccc(Oc5ccccc5)cc4)nn32)CC1` gave an inhibition of 0% (CSF1R autoinhibited; cell-free assay; 1 µM).
